Test results from ChEMBL document CHEMBL4325910, “Design and synthesis of rosiglitazone-ferulic acid-nitric oxide donor trihybrids for improving glucose tolerance” (Eur J Med Chem, 2019).
Activity calls are given as the source filed them. No cut-off for these calls is given here.

Experiments:
3T3-L1 [1] = assay: Induction of superoxide dismutase level in TNF-alpha-induced insulin resistant mouse 3T3L1 cells at 3 to 10 uM after 48 hrs; type: functional, cell-based
Summary of the method: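 3T3-L1 preadipocytes were differentiated, and mature adipocytes made insulin resistant with TNF-α (4 ng/mL) daily for 4 days. Cells were then treated in triplicate for 48 h, with or without 20 μM C-PTIO. Lysate GSH, SOD and MDA were measured with kits. Three experiments, mean ± SD.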

Platelet [2] = assay: Antiplatelet activity in platelet rich plasma (unknown origin) assessed as inhibition of ADP-induced platelet aggregation at 0.2 mM relative to control; type: functional
[3] = Toxicity in spontaneous db/db BKS.Cg-Dock7m +/+ Leprdb/J mouse assessed as body weight gain at 13.5 umol/kg, po administered as daily dose via gavage treated for 18 days measured post last dose (reference value: 5.6 +/- 2.1 g); type: organism-based; conditions: in vivo, 432 h
3T3-L1 [4] = assay: Induction of nitric oxide production in TNF-alpha-induced insulin resistant mouse 3T3L1 cells at 3 to 10 uM after 0.5 to 6 hrs by DAF-FM-2DA dye based fluorescence assay; type: functional, cell-based
Summary of the method: (§1)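 Insulin-resistant 3T3-L1 adipocytes (TNF-α 4 ng/mL, 4 days) were treated for varying times, with or without 20 μM C-PTIO. Vehicle was DMSO 0.1% or NaOH 10 μM. Cells were washed in KRP, loaded with 10 μM DAF-FM-2DA in pH 7.4 PBS at 37 °C for 30 min, and read at Ex/Em 485/515 nm. Three experiments.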

[5] = Metabolic stability in simulated intestinal fluid at pH 6.8 measured after 2 hrs by HPLC analysis; type: ADME; conditions: read-out: Stability
Summary of the method: (§2)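 Gastric fluid was 1% pepsin in water, pH 1.5. Intestinal fluid was 1% trypsin with 0.68% KH2PO4, pH 6.8. Compound (100 mM DMSO stock) was diluted 1:1000 into each, in triplicate. Incubation was at 37 °C for 0, 2, 4, 6, 16 or 24 h. Acetonitrile (3 volumes) stopped it, then HPLC at 254 nm.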

Mus musculus [6] = assay: Cardioprotective activity in db/db BKS.Cg-Dock7m +/+ Leprdb/J mouse assessed as decrease in serum cTnI level administered po as daily dose via gavage for 18 days by ELISA; type: functional, organism-based
Summary of the method: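 db/db mice were gavaged daily for 18 days in 0.5% CMC-Na, with vehicle-treated model and C57BL/6 control groups. Tail vein blood was collected and serum TNF-α and cTnI measured by commercial ELISA kits. Six individual experiments, mean ± SD, one-way ANOVA.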

[7] = Metabolic stability in simulated intestinal fluid at pH 6.8 measured immediately after compound addition by HPLC analysis; type: ADME; conditions: read-out: Stability; summary of the method: as §2
[8] = Metabolic stability in simulated intestinal fluid at pH 6.8 measured after 16 hrs by HPLC analysis; type: ADME; conditions: read-out: Stability; summary of the method: as §2
[9] = Toxicity in spontaneous db/db BKS.Cg-Dock7m +/+ Leprdb/J mouse assessed as reduction in serum hematocrit value at 13.5 to 27 umol/kg, po administered as daily dose via gavage treated for 18 days; type: organism-based; conditions: in vivo, 432 h
[10] = Metabolic stability in simulated gastric fluid at pH 1.5 measured after 24 hrs by HPLC analysis; type: ADME; conditions: read-out: Stability; summary of the method: as §2
Platelet [11] = assay: Antiplatelet activity in platelet rich plasma (unknown origin) assessed as inhibition of arachidonic acid-induced platelet aggregation at 0.8 mM relative to control; type: functional
[12] = Metabolic stability in simulated gastric fluid at pH 1.5 measured after 16 hrs by HPLC analysis; type: ADME; conditions: read-out: Stability; summary of the method: as §2
[13] = Metabolic stability in simulated gastric fluid at pH 1.5 measured after 2 hrs by HPLC analysis; type: ADME; conditions: read-out: Stability; summary of the method: as §2
[14] = Metabolic stability in simulated gastric fluid at pH 1.5 measured immediately after compound addition by HPLC analysis; type: ADME; conditions: read-out: Stability; summary of the method: as §2
Mus musculus [15] = assay: Effect on lipid metabolism in spontaneous db/db BKS.Cg-Dock7m +/+ Leprdb/J mouse assessed as increase in serum HDL level at 27 umol/kg, po administered as daily dose via gavage for 18 days; type: functional, organism-based
Summary of the method: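 db/db mice were gavaged daily for 18 days in 0.5% CMC-Na (n=8 per group), with a vehicle model group. On day 19, blood was collected and serum prepared by centrifugation. Serum triglyceride and HDL were then measured.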

3T3-L1 [16] = assay: Induction of nitric oxide mediated increase in insulin-stimulated 2-NBDG uptake in TNF-alpha-induced insulin resistant mouse 3T3L1 cells at 3 to 10 uM preincubated for 48 hrs followed by 2-NBDG addition measured after 30 mins in presence of insulin by fluorescence assay; type: functional, cell-based
Summary of the method: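 Day-8 differentiated 3T3-L1 adipocytes received TNF-α (4 ng/mL) daily for 4 days. They were pretreated in triplicate for 48 h (C-PTIO 20 μM where indicated), then given 100 μM 2-NBDG at 37 °C for 30 min in the dark, with or without insulin. After KRP washes, fluorescence was read at Ex/Em 485/515 nm. Three experiments, mean ± SD.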

[17] = Metabolic stability in human liver microsomes after 6 hrs in presence of NADPH by HPLC analysis; type: ADME, Microsome; conditions: read-out: Stability
Summary of the method: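 Compound (100 mM DMSO stock) was added in triplicate to 0.1 M phosphate buffer pH 7.4 with 3.3 mM MgCl2 and human liver microsomes, then preincubated 5 min at 37 °C. NADPH (1.3 mM stock) was added and incubation continued 0, 0.5, 1, 2 or 6 h. Acetonitrile quench, then HPLC at 254 nm.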

[18] = Metabolic stability in Sprague-Dawley rat plasma after 0.5 hrs by HPLC analysis; type: ADME, cell-free
Summary of the method: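 Compound (100 μM final; 100 mM DMSO stock diluted 1:1000) was incubated in triplicate in SD rat plasma at 37 °C with shaking for 0–24 h. Acetonitrile (3 volumes) was added, samples centrifuged and supernatants run on HPLC. Gradient was ammonium acetate pH 3.5/acetonitrile, 1.0 mL/min, detection at 254 nm.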

Platelet [19] = assay: Antiplatelet activity in platelet rich plasma (unknown origin) assessed as inhibition of ADP-induced platelet aggregation at 16 mM relative to control; type: functional
Platelet [20] = assay: Antiplatelet activity in platelet rich plasma (unknown origin) assessed as inhibition of arachidonic acid-induced platelet aggregation at 8 mM relative to control; type: functional
3T3-L1 [21] = assay: Induction of nitric oxide production in TNF-alpha-induced insulin resistant mouse 3T3L1 cells at 10 uM after 0.5 to 6 hrs by DAF-FM-2DA dye based fluorescence assay; type: functional, cell-based; summary of the method: as §1
Mus musculus [22] = assay: Antidiabetic activity in spontaneous db/db BKS.Cg-Dock7m +/+ Leprdb/J mouse assessed as decrease in fasting blood glucose level at 10 mg/kg, po administered as daily dose via gavage for 18 days measured on day 9 post last dose by glucometric analysis; type: functional, organism-based
Summary of the method: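 Male db/db mice (BKS.Cg-Dock7m +/+ Leprdb/J), 6 weeks old on purchase, randomized, n=8 per group. Dosed by gavage in 0.5% CMC-Na daily for 18 consecutive days. Vehicle-dosed db/db and C57BL/6 mice served as model and control. Fasting glucose was read by glucometer every three days. On day 12, after an overnight fast, 2 g/kg glucose was given orally. Blood glucose was read at 0–120 min and AUC calculated. Mean ± SEM.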

CCN(CC)/[N+]([O-])=N/OCOC(=O)/C=C/c1ccc(OC(=O)OCN2C(=O)SC(Cc3ccc(OCCN(C)c4ccccn4)cc3)C2=O)c(OC)c1 (configuration not stated)
Activity (3T3-L1 [1]): Active
inhibition at 200 µM (Platelet [2]): 9.9%
Activity [3]: 4 g
Activity (3T3-L1 [4]): Active
remaining at 2 h [5]: 97.7%
Activity (Mus musculus [6]): Dose-dependent effect
remaining at 0 h [7]: 100%
remaining at 16 h [8]: 85.8%
Activity [9]: Non-Toxic
remaining at 24 h [10]: 82.6%
inhibition at 800 µM (Platelet [11]): 51.6%
remaining at 16 h [12]: 86.6%
remaining at 2 h [13]: 99.8%
remaining at 0 h [14]: 100%
Activity (Mus musculus [15]): Active
Activity (3T3-L1 [16]): Active
remaining at 6 h [17]: 82%

CN(CCOc1ccc(CC2SC(=O)NC2=O)cc1)c1ccccn1 (configuration not stated) [ROSIGLITAZONE]
Stability [18]: 20%
inhibition at 16000 µM (Platelet [19]): 68.9%
inhibition at 8000 µM (Platelet [20]): 54.4%
Activity (3T3-L1 [21]): inactive
Activity (Mus musculus [22]): Active
